Screening results from PubChem.
CHRM4 agonist: human M4 muscarinic receptor agonists, primary screen, CHO-K1 cells, Fluo-8 calcium fluorescence | AID 624127, 2012 | 360,000 tested, 0.14% active | CHO-K1 hM4/Gqi5; vehicle 0%, full acetylcholine response 100% | Muscarinic acetylcholine receptor M4 (Homo sapiens), P08173 | activation, % at 3 µM;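 active = activation above the run mean over all test wells plus 3 SD, cut at about 32% in these data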;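 note: peak over basal fluorescence ratio per well then scaled between controls; 0% = DMSO wells and 100% = acetylcholine at EC100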
M5 antag: human M5 muscarinic receptor antagonists, primary screen, CHO cells, Fluo-8 calcium fluorescence; Muscarinic acetylcholine receptor M5 (Homo sapiens), P08912; CHO-hM5 cells, ACh EC80; AID 624040, 2012; inhibition, % at 3 µM; 360,000 tested, 0.59% active;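 active = inhibition above a per-plate cutoff, the mean of that plate's test compounds plus 3 SD, cut at about 27% in these data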;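 note: 0% = acetylcholine EC80 with DMSO and 100% = DMSO without agonist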
Target sequence (P08912 whole entry, looked up): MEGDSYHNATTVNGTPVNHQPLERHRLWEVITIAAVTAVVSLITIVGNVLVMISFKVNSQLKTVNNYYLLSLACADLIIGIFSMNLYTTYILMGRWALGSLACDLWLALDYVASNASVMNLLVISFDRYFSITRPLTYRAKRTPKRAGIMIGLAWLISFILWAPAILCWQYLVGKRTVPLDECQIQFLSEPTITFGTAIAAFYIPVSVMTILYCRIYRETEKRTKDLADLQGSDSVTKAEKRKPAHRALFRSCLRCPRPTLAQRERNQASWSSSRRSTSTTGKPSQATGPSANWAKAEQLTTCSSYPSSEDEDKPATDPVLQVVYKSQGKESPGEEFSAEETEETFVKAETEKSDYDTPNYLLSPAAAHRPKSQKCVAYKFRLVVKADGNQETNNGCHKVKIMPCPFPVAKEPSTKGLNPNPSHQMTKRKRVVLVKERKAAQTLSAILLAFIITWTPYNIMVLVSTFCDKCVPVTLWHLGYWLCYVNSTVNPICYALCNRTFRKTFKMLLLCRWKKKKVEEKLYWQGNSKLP
CHRM5 agonist: human M5 muscarinic receptor agonists, primary screen, CHO-K1 cells, Fluo-8 calcium fluorescence; CHO-K1 hM5 cells; 0% DMSO wells, 100% maximal acetylcholine response; Muscarinic acetylcholine receptor M5 (Homo sapiens), P08912; 360,000 tested, 0.19% active; activation, % at 3 µM;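 active = activation above the run's mean over test compounds plus 3 SD, cut at about 23% in these data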;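 note: signal is peak over basal fluorescence ratio across the kinetic read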
CHRM4 PAM: human M4 muscarinic receptor positive allosteric modulators, primary screen, CHO-K1 cells, Fluo-8 calcium fluorescence; 360,000 tested, 0.4% active; activation, % at 3 µM; AID 624126, 2012; CHO-K1 hM4/Gqi5, ACh EC20; 0% = ACh EC20, 100% = maximal ACh;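 active = activation above its plate's cutoff, the mean activation of sample wells plus 3 SD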
CHRM5 PAM: human M5 muscarinic receptor positive allosteric modulators, primary screen, CHO-K1 cells, Fluo-8 calcium fluorescence. Muscarinic acetylcholine receptor M5 (Homo sapiens), P08912. CHO-K1 hM5, ACh EC20 PAM; 0% = ACh EC20, 100% = ACh EC100. activation, % at 3 µM. 360,000 tested, 0.3% active. AID 624038, 2012;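 active = activation above the run cutoff, the mean activation of all test compounds plus 3 SD, cut at about 18% in these data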
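Replicates: One well per compound, no replicates | System: Human M5 receptor in CHO-K1 cells | Benchmarks: Low control EC20 acetylcholine (0%), high control EC100 acetylcholine (100%) | Probe or stimulus: Acetylcholine, EC20 level | Times: Fluo-8 loading 80 min at 37 °C plus 30 min room temperature | Signal: Intracellular calcium via Fluo-8 fluorescence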
CHRM4 antagonist: human M4 muscarinic receptor antagonists, primary screen, CHO cells, Fluo-8 calcium fluorescence | Muscarinic acetylcholine receptor M4 (Homo sapiens), P08173 | CHO-hM4 cells, ACh EC80 | inhibition, % at 3 µM | 360,000 tested, 0.73% active | AID 624125, 2012;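 active = inhibition above its plate's cutoff, the mean inhibition of sample wells plus 3 SD, cut at about 27% in these data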;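 note: 0% = acetylcholine EC80 with DMSO and 100% = DMSO without agonist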
* hit, by the source's call. Compounds with a hit are over-represented: about 1.8% of the library has one in this group of screens.

SMILES	CHRM4 agonist	M5 antag	CHRM5 agonist	CHRM4 PAM	CHRM5 PAM	CHRM4 antagonist
CN(C)c1ccc(/C=C(\C#N)C(=O)c2ccccc2)cc1	70*	40*	63*	-23	-21	37*
Cc1ccc(C)c(CN2C(=O)CSc3ccc(C(=O)NCCN4CCOCC4)cc32)c1	2	3	-5	1	-4	4
Cc1cc(C)cc(OCC(=O)NNC(=S)NC(=O)C2CC2)c1	6	28*	-3	9	-2	4
c1ccc(C2(CN3CCNC[C@H]3Cc3cccc4ccccc34)CC2)cc1	6	9	-3	29*	7	10
COc1ccc(/C=N/NC(=O)c2cccc([N+](=O)[O-])c2)cc1OC(=O)c1ccc(C)cc1	-1	-1	0	3	57*	-4
O=Cc1ccccc1Oc1ccccc1	0	-1	2	1	4	1
CCCCn1c(N)c(N(CCOC)C(=O)c2cc3c(s2)CCCCC3)c(=O)[nH]c1=O	1	10	-2	24*	-6	-8
CN(C)CCC[C@]1(c2ccc(F)cc2)OCc2cc(C#N)ccc21	2	8	0	-5	-3	3
O=C(Oc1cccc(Nc2ncnc3ccccc23)c1)c1ccccc1Cl	15	45*	1	-14	-27	34*
Cc1ccc(-n2c(-c3ccc(Br)cc3)c[n+]3c2CCc2ccc4cccnc4c2-3)cc1	4	36*	-8	-31	-20	41*
C/C(=N\NC(=O)c1nn(C)c(C)c1Br)c1cccc(NC(=O)c2ccoc2C)c1	2	11	-4	5	22*	17
NC(=O)C1CCN(C(=O)Cc2ccsc2)CC1	1	3	-5	6	-2	0
COc1cc(C2CC(=O)Nc3ccccc3S2)cc(OC)c1OC (configuration not stated)	18	19	4	-23	-15	35*
CC(=O)C1CCC2C3CC=C4N(C)C(=O)CCC4(C)C3CCC12C (configuration not stated)	0	16	4	2	1	-1
COc1ccc(/C=N/N=C2/NC(=O)C(c3ccccc3)S2)c(OC)c1 (configuration not stated)	0	-6	-7	13	18*	1
COC(=O)c1cc(NC(=O)Nc2cccc(Cl)c2)ccc1Cl	20	32*	11	-13	-22	20
CCCn1c(SCC(=O)N2CCCC(C)C2)nnc1-c1cccnc1 (configuration not stated)	11	15	0	-2	-8	4
CC(CCc1ccc(O)cc1)NCCC(c1ccccc1)c1ccccc1 (configuration not stated)	33*	16	-21	-17	-34	32*
CN(C)CCNc1oc(COc2cccc(Cl)c2)nc1C#N	1	-5	1	-4	4	15
COc1cc(NC(=O)c2cc3ccccc3cc2O)c(OC)cc1Cl	18	17	5	-13	-12	8
Cn1c(SCc2ccc(Br)cc2)nc2ccccc2c1=O	5	8	1	-6	-10	8
CCCCn1c(SCC(=O)NC2CC2)nnc1-c1ccncc1	0	18	-2	-5	-5	8
CC(C)(C)N(Cc1ccccc1)C(=O)c1ccc(Cl)cc1[N+](=O)[O-]	2	11	-9	-18	-19	27*
O=C(c1cccc(Br)c1)N1CCN(c2cnn(-c3ccccc3)c(=O)c2Cl)CC1	9	2	-11	35*	5	-14
CC12CCC3c4ccccc4CCC3(CO1)C2 (configuration not stated)	0	16	1	0	-1	0
SMILES	CHRM4 agonist	M5 antag	CHRM5 agonist	CHRM4 PAM	CHRM5 PAM	CHRM4 antagonist
CC(C)C[C@@H](CO)N(Cc1ccccc1)S(=O)(=O)N(Cc1ccccc1)[C@H](CO)CC(C)C	20	9	2	-8	-20	39*
CS(=O)(=O)NCCNc1ccc(Cl)cc1[N+](=O)[O-]	13	9	3	-12	-13	5
COc1ccc(C(=O)N2CCCC(Nc3ccc(C(C)C)cc3)C2)c(OC)n1 (configuration not stated)	2	10	-1	5	-6	-2
CC(=O)N1CCc2cc(S(=O)(=O)CCC(=O)NCc3ccc(F)cc3)ccc21	2	2	-2	0	1	6
NS(=O)(=O)c1cccc(NC(=O)COC(=O)c2ccccc2SCC(=O)N2CCCC2)c1	3	8	5	14	-2	4
CCCCN(C(=O)C(C)N1C(=O)c2ccccc2C1=O)c1c(N)n(CCCC)c(=O)[nH]c1=O (configuration not stated)	0	4	1	7	-3	4
O=C(NCCSCc1ccccc1)c1ccc(C2SCC(=O)N2Cc2ccccc2)cc1 (configuration not stated)	9	14	-6	-18	-24	34*
COC(=O)c1ccc(N2CCOCC2)c(NC(=O)Nc2cccc(OC)c2)c1	3	3	1	-5	-7	0
COc1ccc(-c2cc(C(=O)N3CCN(c4ccccc4O)CC3)c3ccccc3n2)cc1OC	15	28*	-3	-8	-15	19
CN1CCN(CC(=O)N2c3ccccc3Sc3ccccc32)CC1	1	64*	-6	-15	-18	67*
COC(=O)c1ccc(OCCN2CCCCCC2)cc1	0	7	-10	-18	-5	19
CC(C)(CNC(=S)NCCc1ccccc1)CNC(=S)NCCc1ccccc1	18	28*	5	-16	-17	26
CCOc1cc(CNCCc2ccc(S(N)(=O)=O)cc2)ccc1OCc1ccccc1	20	13	-4	-20	-16	19
CSc1nsc(SCC(=O)Nc2nc3ccc(C)cc3s2)n1	2	-5	-1	9	7	-2
Cc1cc(C)nc(NS(=O)(=O)c2ccc(NC(=O)C3CC3)cc2)n1	1	7	-1	3	0	-13
